Measured values of several laboratories.
MAP3K7: Mitogen-activated protein kinase kinase kinase 7 (MAP3K7, Homo sapiens, UniProt O43318)
MAL12: Alpha-glucosidase MAL12 (MAL12, Saccharomyces cerevisiae S288c, UniProt P53341)

For `CCCCC(=O)Nc1ccc(-c2ccc3ncn(CCC)c(=O)c3c2)cn1`, the remaining binding was 100% (Wee1-like protein kinase 2 (WEE2, Homo sapiens, UniProt P0C1S8); binding, competition with immobilised ligand; 0.5 µM).
`CS(=O)(=NC#N)c1ccccc1Nc1nc(Nc2ccnc(CO)c2)ncc1Cl` (stereo not shown) has a remaining activity of 80.5% (MAP3K7; enzyme activity, inhibitor; 1 µM).
For `C1=C/COCc2cc(ccc2OCCN2CCCC2)Nc2nccc(n2)-c2cccc(c2)COC/1`, the remaining binding was 88% (Tyrosine-protein kinase Lyn (LYN, Homo sapiens, UniProt P07948); binding; 0.1 µM).
`COc1cc(O)c2c(c1)O[C@H](c1ccccc1)CC2=O` gave an inhibition of 15.1% (MAL12; enzyme activity, inhibitor, absorbance; 50 µM).
With `Nc1ncnc2c1ncn2[C@@H]1O[C@H](COP(=O)(O)OP(=O)(O)OP(=O)(O)O)[C@@H](O)[C@H]1O` the Km was 410 µM (Hexokinase HKDC1 (Homo sapiens, UniProt Q2TB90); enzyme activity, substrate; pH 8).
With `O=c1cc(-c2ccc(O)c(O)c2)oc2cc(O)cc(O)c12` the inhibition was 34.4% (MAL12; enzyme activity, inhibitor, absorbance; 50 µM).
`CNC(=O)c1ccccc1Nc1nc(Nc2ccc(CO)cc2)ncc1Cl` gave a remaining activity of 42.9% (MAP3K7; enzyme activity, inhibitor; 1 µM).
The inhibition of `O=c1c(O)c(-c2ccc(O)cc2)oc2cc(O)cc(O)c12` is reported as 39.8% (MAL12; enzyme activity, inhibitor, absorbance; 50 µM).
The remaining activity of `CNC(=O)c1ccccc1Nc1nc(Nc2ccc(CO)nc2)ncc1Cl` is reported as 64.9% (MAP3K7; enzyme activity, inhibitor; 1 µM).
`COc1cc2c3c(c1OC)-c1c(OC)ccc(-c4ccc(C#N)cc4)c1CC3N(C)CC2` (stereo not shown) gave an inhibition of 83% (Alpha-1A adrenergic receptor (ADRA1A, Homo sapiens, UniProt P35348); ligand displacement, radioligand; 10 µM).
`C#Cc1cc(-c2cc(Nc3nc(N[C@@H](C)c4ccc(F)cn4)ncc3Cl)n[nH]2)ccc1C=O` has an inhibition of 35% (Mitotic checkpoint serine/threonine-protein kinase BUB1 (BUB1, Homo sapiens, UniProt O43683); enzyme activity, inhibitor; 0.2 µM).
`CC(=O)ON=C1C=CC(=C(C#N)c2ccccc2)C=C1` gave an activity vs control of 89% (Glycogen synthase kinase 3 (Plasmodium falciparum, UniProt O77344); enzyme activity, inhibitor, ADP detection; 20 µM).
`COc1ccc2oc(-c3ccc4nc(N)oc4c3)c/c(=N\c3ccccc3NC(=O)CCN)c2c1` has a remaining binding of 99% (Bone morphogenetic protein receptor type-1B (BMPR1B, Homo sapiens, UniProt O00238); binding; 1 µM).
